# Most compounds without a hit are left out; they make up all but 2.7% or so of the library.
# NR2E3 ag-1: NR2E3 agonists in two-hybrid cells, primary screen, cell-based, luminescence, CHO-S, Gal4-NCOR/VP16-NR2E3. Photoreceptor-specific nuclear receptor (Homo sapiens), Q9Y5X4. luciferase. inhibition of corepressor binding, % at 3.98 µM. hit rate 0.35% among 360,000. AID 602229, 2012;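 active = inhibition above the mean of all tested compounds plus 3 SD, cut at about 70% in these data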;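 note: 0% = DMSO with NR2E3 transfected cells and 100% = cells lacking NR2E3 construct; higher means lower luciferase signal from less NR2E3 corepressor binding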
# PG9 Ab binder: binders of HIV-1 gp120 antibody PG9, primary screen, biochemical, TR-FRET | inhibition, % at 6.7 µM | hit rate 0.43% among 360,000 | TR-FRET gp120-PG9 antibody binding | AID 624416, 2012 | HIV-1 gp120 / PG9 antibody interaction; in the data active = inhibition above about 8.5%
# MC4R ag barr: MC4R agonists recruiting beta-arrestin, primary screen, cell-based, luminescence, agonist arm of biased-ligand search | U2OS MC4R beta-arrestin complementation; percent of melanotan II response, DMSO zero | hit rate 0.98% among 360,000 | Melanocortin receptor 4 (Homo sapiens), P32245 | activation, % at 8.9 µM | AID 540308, 2011;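 active = activation above a per-plate cutoff, the mean activation of sample wells on that plate plus 3 SD, cut at about 8% in these data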
# MC4R antag cAMP: MC4R antagonists of cAMP signaling, primary screen, cell-based, TR-FRET, antagonist arm of biased-ligand search. MC4R-expressing cells, MTII-stimulated cAMP, LANCE TR-FRET. inhibition, % at 6.5 µM. hit rate 0.48% among 360,000. AID 540295, 2011;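 active = inhibition above its plate's cutoff, the mean of tested wells on that plate plus 3 SD, cut at about 29% in these data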;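 note: 0% = Melanotan II alone and 100% = Melanotan II plus saturating MCL0020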
#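 Test system: U2OS cells stably expressing human melanocortin 4 receptor (MC4R); also added: Melanotan II challenge; compound: 6.5 µM single dose; timing: 30-min compound preincubation, 1-h Melanotan II challenge, 1-h detection, room temperature; signal: Eu-cAMP/anti-cAMP TR-FRET, emission 671 nm; repeats: one well per compound, no replicates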
# NR2E3 ag-2: inhibitors of NR2E3-RetCOR corepressor binding, primary screen, NR2E3 agonist project, biochemical, TR-FRET, GST-NR2E3, biotin-RetCOR | 1536-well | Photoreceptor-specific nuclear receptor (Homo sapiens), Q9Y5X4 | hit rate 0.12% among 320,000 | inhibition of corepressor binding, % at 4.78 µM;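 active = percent inhibition above the cutoff of mean plus 3 SD of all tested compounds, set per screening campaign, cut at about 20% in these data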;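 note: 0% = DMSO wells and 100% = biotin wells as full block of FRET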
#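 system = GST-tagged NR2E3 plus biotinylated RetCOR corepressor | input = 1.35 nM GST-NR2E3 | also added = 7 nM biotin-RetCOR | schedule = 5 h incubation at 4 °C | measured by = TR-FRET with europium anti-GST and streptavidin-D2, 340 nm excitation | read-out = percent loss of FRET ratio relative to control wells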
# Rev-erbA mod: modulators of Rev-erb alpha DNA binding, primary screen, biochemical, FITC-DNA, fluorescence polarization, uHTS; Nuclear receptor subfamily 1 group D member 1 (Homo sapiens), P20393; activity, % at 10 µM; Rev-erbα–FITC-DNA binding, 90 min; hit rate 0.79% among 370,000;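 active = activity above about 14%, limit read from the data; passing the limit was not always enough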;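 note: 0% = DMSO wells with 35 nM protein and 100% = DMSO wells with 750 nM protein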
# Target sequence (P20393 whole entry, looked up): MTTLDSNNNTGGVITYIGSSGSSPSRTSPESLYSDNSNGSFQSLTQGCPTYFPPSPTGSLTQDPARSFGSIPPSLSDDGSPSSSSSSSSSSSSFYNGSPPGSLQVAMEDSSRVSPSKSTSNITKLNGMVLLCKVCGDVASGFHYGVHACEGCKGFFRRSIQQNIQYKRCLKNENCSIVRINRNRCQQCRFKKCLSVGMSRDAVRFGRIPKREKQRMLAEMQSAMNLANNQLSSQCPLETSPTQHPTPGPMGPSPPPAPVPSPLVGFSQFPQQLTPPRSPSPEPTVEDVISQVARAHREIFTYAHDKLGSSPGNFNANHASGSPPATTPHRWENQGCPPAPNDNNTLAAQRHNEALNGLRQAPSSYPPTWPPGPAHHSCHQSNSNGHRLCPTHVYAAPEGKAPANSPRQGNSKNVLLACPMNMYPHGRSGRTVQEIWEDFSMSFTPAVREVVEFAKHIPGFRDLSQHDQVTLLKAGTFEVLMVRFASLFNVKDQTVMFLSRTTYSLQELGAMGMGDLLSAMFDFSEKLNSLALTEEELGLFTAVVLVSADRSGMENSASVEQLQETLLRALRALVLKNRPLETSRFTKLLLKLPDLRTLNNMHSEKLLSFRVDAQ
# MC4R barr ag: MC4R beta-arrestin agonists, retest, confirmation, cell-based, luminescence, U2OS; U2OS MC4R beta-arrestin recruitment; scaled DMSO 0%, Melanotan II 100%; AID 602192, 2012; hit rate 31% among 2,400; activation, % at 8.9 µM; shares compounds with MC4R ag barr;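 active = mean activation across replicates above the hit cutoff set in the earlier primary screen, cut at about 8% in these data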
# MOR-DOR barr ag: agonists of MOR-DOR heterodimerization, counter-screen for MC4R biased agonist project, cell-based, luminescence; U2OS PathHunter beta-arrestin, beta-gal luminescence; percent of deltorphin B response, DMSO zero; activation, % at 9.2 µM; shares compounds with MC4R ag barr; hit rate 5.8% among 2,400;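 active = mean activation across replicates exceeds the hit threshold derived in the earlier primary screen, cut at about 18% in these data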;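 note: 100% = deltorphin B at 0.9 µM final and 0% = DMSO alone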
# * = called active by the depositor; . = no result shown.
SMILES,NR2E3 ag-1,PG9 Ab binder,MC4R ag barr,MC4R antag cAMP,NR2E3 ag-2,Rev-erbA mod,MC4R barr ag,MOR-DOR barr ag
Nc1ccccc1-c1nnc(-c2ccc(-c3ccccc3)cc2)o1,-56.4,-0.5,12.1*,-1.5,4.6,5.5,6.7,1.2
Cc1cc(N)ncc1[N+](=O)[O-],12.5,-1.4,-2.2,1.4,.,5.1,.,.
O=c1[nH]c(CSc2nc(-c3ccc(F)cc3)cs2)nc2ccccc12,9.2,-1.3,9.6*,-27.1,1.4,-1.2,1.5,3.8
Nc1ccc2nc3c(c(Cl)c2c1)CCCC3,-34.3,-0.1,-1.9,-4.4,1.2,-2.6,.,.
COc1ccc(-c2nc(C#N)c(N3CCC(C)CC3)o2)cc1,-14.0,-0.8,0.8,-0.2,-1.2,-2.2,.,.
Cc1ccc(CNC(=O)Cn2c(=O)c3sccc3n(Cc3ccc([N+](=O)[O-])cc3)c2=O)cc1,9.9,-2.9,14.2*,15.3,1.5,0.1,-3.1,3.4
COc1ccc(CNC(=O)C(C)N2CCN(S(=O)(=O)c3ccccc3F)CC2)cc1 (centres undefined),11.6,0.3,0.2,10.5,4.5,5.3,.,.
c1ccc2c(c1)oc1c(Nc3ccc4c(c3)OCO4)ncnc12,-118.8,1.9,11.4*,-1.8,2.9,-12.9,2.0,7.9
CC(c1ccccc1)c1nnc(NC(=O)c2ccc3c(c2)OCO3)s1 (centres undefined),-52.9,1.6,15.1*,3.4,1.0,0.9,-2.2,4.4
COC(=O)c1sccc1NC(=O)c1ccc2c(c1)OCO2,-4.2,0.2,14.5*,9.2,1.2,-3.1,-1.4,1.7
Cc1onc(-c2ccccc2Cl)c1C(=O)NC(=S)NCC(=O)c1ccccc1,-2.4,2.8,19.0*,2.8,1.7,15.0,3.6,4.7
CCOc1ccc(CNC(=O)CCc2cn(Cc3ccccc3)c3ccccc23)cc1,-29.4,-4.7,13.2*,4.3,6.2,-0.1,10.0*,7.5
Cc1cc(NC(=O)CSc2nc(CCC3CCCC3)nc3ccccc23)no1,9.5,1.6,4.6,11.8,2.0,2.7,.,.
COc1ccc(CN2CCN(C(=O)CC(C)C)CC2)cc1OC,-0.1,1.2,-1.1,-1.5,6.2,-3.1,.,.
NS(=O)(=O)c1ccc(N2N=C(c3ccccc3)CC2c2ccccc2)cc1 (centres undefined),7.3,-0.1,0.4,5.8,-1.0,-7.8,.,.
c1ccc(-c2cc(-c3nnc4n3N=C(c3ccc5ccccc5c3)CS4)[nH]n2)cc1,-13.2,-1.6,31.6*,1.4,-2.4,-5.0,14.4*,4.7
COc1cc(OC)cc(-c2c(-c3cccs3)c3cc(-c4ccc5c(c4)OCO5)ccc3n2C)c1,-25.2,-10.3,-0.9,-3.4,4.1,1.3,.,.
Fc1ccc(-c2nnc(CSc3nnc4ccccn34)o2)cc1,-5.8,0.3,1.5,4.7,-2.9,-3.6,.,.
COc1ccc(-c2csc(NC(=O)c3nc(-c4ccccc4)oc3C)n2)cc1,-52.0,-0.5,11.8*,-3.0,0.8,8.4,2.4,3.6
COC(=O)c1ccc2c(=O)[nH]c(CSc3nc(-c4ccc(F)cc4)cs3)nc2c1,-44.6,-0.9,10.4*,14.3,0.1,9.5,-1.3,1.1
CCCCN1C(=O)C2(NNc3ccccc3O2)c2ccccc21 (centres undefined),-20.3,-2.0,3.2,21.8,4.7,-3.9,.,.
CCn1nc(C)c(CNC(=O)CC2C(=O)NCCN2Cc2ccc(C)o2)c1C (centres undefined),-25.8,-1.3,-1.6,10.8,2.5,-5.3,.,.
O=S(=O)(c1cccc2cccnc12)N1CCc2ccccc21,-24.3,-0.1,-1.4,-8.3,-3.4,-0.3,.,.
CCOc1cc(S(=O)(=O)Nc2cc(C)cc(C)c2)ccc1Cl,27.9,-3.3,9.6*,-2.4,1.6,10.2,5.7,8.3
COc1ccc(/C=C(/C(=O)c2ccc(Cl)cc2Cl)n2cncn2)cc1,8.6,-0.3,2.0,0.6,-3.3,-1.0,.,.
SMILES,NR2E3 ag-1,PG9 Ab binder,MC4R ag barr,MC4R antag cAMP,NR2E3 ag-2,Rev-erbA mod,MC4R barr ag,MOR-DOR barr ag
Cc1ccc(OCC(=O)Nc2sc3c(c2C#N)CCC3)cc1,11.4,0.9,11.4*,2.6,0.6,0.5,0.9,2.6
O=C(Oc1ccc(NC(=O)c2cc3c(cc2Br)OCO3)cc1)c1ccccc1,0.0,-1.5,14.4*,5.3,3.5,4.4,6.0,5.7
CC(=O)Nc1cc(-c2ccc(F)cc2)cn2c(-c3ccc(F)cc3)cnc12,-20.8,0.6,24.6*,0.4,.,3.0,14.6*,5.7
O=C(OCC(O)C(O)C(O)C(SCc1ccccc1)SCc1ccccc1)c1ccccc1 (centres undefined),-20.3,-0.6,17.2*,6.4,.,3.2,14.1*,11.2
COc1ccc(OC)c(S(=O)(=O)NCc2nc3nc(C)cc(C)n3n2)c1,-3.7,-2.0,-2.9,5.1,-3.3,-4.0,.,.
COc1ccc(NC(=S)Nc2ccc3c(c2)c(=O)n(C)n3-c2ccccc2)cc1,-5.9,-0.3,-0.7,-0.6,.,-9.9,.,.
COc1cc(/C=C/C(=O)OCC(=O)NCCc2ccc(F)cc2)ccc1OC(F)F,18.2,-2.7,10.3*,10.6,.,-1.4,2.9,3.6
Cc1cc(OC(C)C(=O)NCc2cccnc2)c2c(C)c(C)c(=O)oc2c1 (centres undefined),-29.9,-1.1,-1.7,-0.7,0.9,-6.9,.,.
COc1ccc(NC(=S)N/N=C/c2ccc(F)c(F)c2)cc1,-74.1,-1.3,13.7*,12.4,-3.3,3.5,2.7,7.1
CCOC(=O)c1cccc(NC(=O)CSc2nnc(COc3ccccc3C)o2)c1,-13.8,0.9,11.1*,-11.7,0.1,2.0,3.3,9.0
COC(=O)c1ccc(OC(=O)CCN2C(=O)C3C4c5ccccc5C(c5ccccc54)C3C2=O)cc1 (centres undefined),-0.3,-1.6,0.5,5.1,1.6,6.1,.,.

# Bioassay records (PubChem BioAssay)
